In brackets after ≈: the same amount, converted by molar mass.
How the values were obtained:
Assay type in all cases: functional
[1] = tested on: Stenotrophomonas maltophilia; experiment: Antibacterial activity against Stenotrophomonas maltophilia assessed as percent cumulative susceptible isolates at minimum inhibitory concentration of 4 ug/ml by CLSI broth microdilution method; set-up: scale not given: the % may be the effect or the level left
Enterococcus faecalis [2] = experiment: Antibacterial activity against Enterococcus faecalis assessed as percent cumulative susceptible isolates at minimum inhibitory concentration of […] by CLSI broth microdilution method; set-up: scale not given: the % may be the effect or the level left
Enterococcus faecium = experiment: Antibacterial activity against Enterococcus faecium assessed as percent cumulative susceptible isolates at minimum inhibitory concentration of 32 ug/ml by CLSI broth microdilution method; set-up: scale not given: the % may be the effect or the level left
Pseudomonas aeruginosa [3] = experiment: Antibacterial activity against Pseudomonas aeruginosa assessed as percent cumulative susceptible isolates at minimum inhibitory concentration of […] by CLSI broth microdilution method; set-up: scale not given: the % may be the effect or the level left
Staphylococcus aureus [4] = experiment: Antibacterial activity against Staphylococcus aureus by CLSI M7-A7 broth microdilution method
Acinetobacter baumannii [5] = experiment: Antibacterial activity against Acinetobacter baumannii assessed as percent cumulative susceptible isolates at minimum inhibitory concentration of […] by CLSI broth microdilution method; set-up: scale not given: the % may be the effect or the level left
Staphylococcus aureus [6] = experiment: Antibacterial activity against methicillin-susceptible Staphylococcus aureus assessed as percent cumulative susceptible isolates at minimum inhibitory concentration of 0.5 ug/ml by CLSI broth microdilution method; set-up: scale not given: the % may be the effect or the level left
Enterobacteriaceae = experiment: Antibacterial activity against Enterobacteriaceae by CLSI M7-A7 broth microdilution method
Acinetobacter baumannii [7] = experiment: Antibacterial activity against Acinetobacter baumannii assessed as percent cumulative susceptible isolates at minimum inhibitory concentration of 1 ug/ml by CLSI broth microdilution method; set-up: scale not given: the % may be the effect or the level left
Enterobacter cloacae [8] = experiment: Antibacterial activity against Enterobacter cloacae assessed as percent cumulative susceptible isolates at minimum inhibitory concentration of […] by CLSI broth microdilution method; set-up: scale not given: the % may be the effect or the level left
Staphylococcus aureus [9] = experiment: Antibacterial activity against methicillin-resistant Staphylococcus aureus assessed as percent cumulative susceptible isolates at minimum inhibitory concentration of […] by CLSI broth microdilution method; set-up: scale not given: the % may be the effect or the level left
Klebsiella oxytoca = experiment: Antibacterial activity against Klebsiella oxytoca assessed as percent cumulative susceptible isolates at minimum inhibitory concentration of […] by CLSI broth microdilution method; set-up: scale not given: the % may be the effect or the level left
Escherichia coli [10] = experiment: Antibacterial activity against Escherichia coli assessed as percent cumulative susceptible isolates at minimum inhibitory concentration of 32 ug/ml by CLSI broth microdilution method; set-up: scale not given: the % may be the effect or the level left
Escherichia coli [11] = experiment: Antibacterial activity against Escherichia coli assessed as percent cumulative susceptible isolates at minimum inhibitory concentration of 8 ug/ml by CLSI broth microdilution method; set-up: scale not given: the % may be the effect or the level left
Staphylococcus aureus [12] = experiment: Antibacterial activity against hospital-associated methicillin-resistant Staphylococcus aureus assessed as percent cumulative susceptible isolates at minimum inhibitory concentration of […] by CLSI broth microdilution method; set-up: scale not given: the % may be the effect or the level left
Staphylococcus aureus [13] = experiment: Antibacterial activity against hospital-associated methicillin-resistant Staphylococcus aureus assessed as percent cumulative susceptible isolates at minimum inhibitory concentration of 8 ug/ml by CLSI broth microdilution method; set-up: scale not given: the % may be the effect or the level left
Enterobacter cloacae [14] = experiment: Antibacterial activity against Enterobacter cloacae assessed as percent cumulative susceptible isolates at minimum inhibitory concentration of 32 ug/ml by CLSI broth microdilution method; set-up: scale not given: the % may be the effect or the level left
Streptococcus pneumoniae [15] = experiment: Antibacterial activity against penicillin-resistant Streptococcus pneumoniae assessed as percent cumulative susceptible isolates at minimum inhibitory concentration of […] by CLSI broth microdilution method; set-up: scale not given: the % may be the effect or the level left
Staphylococcus aureus [16] = experiment: Antibacterial activity against methicillin-susceptible Staphylococcus aureus assessed as percent cumulative susceptible isolates at minimum inhibitory concentration of 4 ug/ml by CLSI broth microdilution method; set-up: scale not given: the % may be the effect or the level left
Pseudomonas aeruginosa [17] = experiment: Antibacterial activity against Pseudomonas aeruginosa assessed as percent cumulative susceptible isolates at minimum inhibitory concentration of 1 ug/ml by CLSI broth microdilution method; set-up: scale not given: the % may be the effect or the level left
Proteus mirabilis [18] = experiment: Antibacterial activity against Proteus mirabilis assessed as percent cumulative susceptible isolates at minimum inhibitory concentration of 32 ug/ml by CLSI broth microdilution method; set-up: scale not given: the % may be the effect or the level left
Enterobacter cloacae [19] = experiment: Antibacterial activity against Enterobacter cloacae assessed as percent cumulative susceptible isolates at minimum inhibitory concentration of 8 ug/ml by CLSI broth microdilution method; set-up: scale not given: the % may be the effect or the level left
Staphylococcus aureus [20] = experiment: Antibacterial activity against methicillin-susceptible Staphylococcus aureus assessed as percent cumulative susceptible isolates at minimum inhibitory concentration of 32 ug/ml by CLSI broth microdilution method; set-up: scale not given: the % may be the effect or the level left
Outline: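 Clinical isolates tested by CLSI broth microdilution using 96-well panels of doubling drug dilutions in cation-adjusted Mueller-Hinton broth with 5% lysed horse blood. MIC was read from these panels. Panel quality control used CLSI ATCC strains, including S. pneumoniae 49619, S. aureus 29213, E. faecalis 29212 and E. coli 25922. Cumulative percentages of isolates were tabulated at each MIC.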

Staphylococcus aureus [21] = experiment: Antibacterial activity against methicillin-susceptible Staphylococcus aureus assessed as percent cumulative susceptible isolates at minimum inhibitory concentration of 8 ug/ml by CLSI broth microdilution method; set-up: scale not given: the % may be the effect or the level left
Pseudomonas aeruginosa [22] = experiment: Antibacterial activity against Pseudomonas aeruginosa assessed as percent cumulative susceptible isolates at minimum inhibitory concentration of 0.5 ug/ml by CLSI broth microdilution method; set-up: scale not given: the % may be the effect or the level left
Staphylococcus aureus [23] = experiment: Antibacterial activity against methicillin-resistant Staphylococcus aureus assessed as percent cumulative susceptible isolates at minimum inhibitory concentration of 1 ug/ml by CLSI broth microdilution method; set-up: scale not given: the % may be the effect or the level left
Proteus mirabilis [24] = experiment: Antibacterial activity against Proteus mirabilis assessed as percent cumulative susceptible isolates at minimum inhibitory concentration of >=[…] by CLSI broth microdilution method; set-up: scale not given: the % may be the effect or the level left
[25] = tested on: Staphylococcus epidermidis; experiment: Antibacterial activity against methicillin-susceptible Staphylococcus epidermidis assessed as percent cumulative susceptible isolates at minimum inhibitory concentration of […] by CLSI broth microdilution method; set-up: scale not given: the % may be the effect or the level left
Enterococcus faecalis [26] = experiment: Antibacterial activity against Enterococcus faecalis assessed as percent cumulative susceptible isolates at minimum inhibitory concentration of 0.5 ug/ml by CLSI broth microdilution method; set-up: scale not given: the % may be the effect or the level left
[27] = Ratio of fAUC (0 to 24 hrs) in in vitro PK/PD model at 750 mg to MIC for Streptococcus pneumoniae
Acinetobacter baumannii [28] = experiment: Antibacterial activity against Acinetobacter baumannii by CLSI M7-A7 broth microdilution method
Enterococcus faecalis [29] = experiment: Antibacterial activity against Enterococcus faecalis assessed as percent cumulative susceptible isolates at minimum inhibitory concentration of 4 ug/ml by CLSI broth microdilution method; set-up: scale not given: the % may be the effect or the level left
Staphylococcus aureus [30] = experiment: Antibacterial activity against Levofloxacin-susceptible Staphylococcus aureus assessed as percent cumulative susceptible isolates at minimum inhibitory concentration of 0.06 ug/ml by CLSI broth microdilution method; set-up: scale not given: the % may be the effect or the level left
[31] = tested on: Stenotrophomonas maltophilia; experiment: Antibacterial activity against Stenotrophomonas maltophilia assessed as percent cumulative susceptible isolates at minimum inhibitory concentration of […] by CLSI broth microdilution method; set-up: scale not given: the % may be the effect or the level left
Proteus mirabilis [32] = experiment: Antibacterial activity against Proteus mirabilis assessed as percent cumulative susceptible isolates at minimum inhibitory concentration of 64 ug/ml by CLSI broth microdilution method; set-up: scale not given: the % may be the effect or the level left
Streptococcus pneumoniae [33] = experiment: Antibacterial activity against Streptococcus pneumoniae assessed as percent cumulative susceptible isolates at minimum inhibitory concentration of 0.03 ug/ml by CLSI broth microdilution method; set-up: scale not given: the % may be the effect or the level left
[34] = Ratio of fAUC (0 to 24 hrs) in in vitro PK/PD model at 750 mg to MIC for community-associated methicillin-resistant Staphylococcus aureus
Staphylococcus aureus [35] = experiment: Antibacterial activity against methicillin-susceptible Staphylococcus aureus assessed as percent cumulative susceptible isolates at minimum inhibitory concentration of 2 ug/ml by CLSI broth microdilution method; set-up: scale not given: the % may be the effect or the level left

Compound | Activity [1] [%] | Activity (Enterococcus faecalis [2]) [%] | Activity (Enterococcus faecium) [%] | Activity (Pseudomonas aeruginosa [3]) [%] | MIC (Staphylococcus aureus [4]) [µg/mL] | MIC90 (Staphylococcus aureus [4]) [µg/mL] | Activity (Acinetobacter baumannii [5]) [%] | Activity (Staphylococcus aureus [6]) [%] | MIC90 (Enterobacteriaceae) [µg/mL] | Activity (Acinetobacter baumannii [7]) [%] | Activity (Enterobacter cloacae [8]) [%] | Activity (Staphylococcus aureus [9]) [%] | Activity (Klebsiella oxytoca) [%] | Activity (Escherichia coli [10]) [%] | Activity (Staphylococcus aureus [12]) [%] | Activity (Staphylococcus aureus [13]) [%] | Activity (Enterobacter cloacae [14]) [%] | Activity (Streptococcus pneumoniae [15]) [%] | Activity (Staphylococcus aureus [16]) [%] | Activity (Pseudomonas aeruginosa [17]) [%] | also measured
C[C@H]1COc2c(N3CCN(C)CC3)c(F)cc3c(=O)c(C(=O)O)cn1c23.C[C@H]1COc2c(N3CCN(C)CC3)c(F)cc3c(=O)c(C(=O)O)cn1c23.O [LEVOFLOXACIN] | 84.6 | 2.5 | 100 | 10.2 | ≥ 2 | 16 | 80 | 88.8 | ≤ 0.06 | 93.3 | 90.3 | 8.7 | 100 | 100 | 3 | 4 | 100 | 3.1 | 92 | 59.9 | Activity (Escherichia coli [11]): 78.5%; Activity (Proteus mirabilis [18]): 100%; Activity (Enterobacter cloacae [19]): 98.6%; Activity (Staphylococcus aureus [20]): 100%; Activity (Staphylococcus aureus [21]): 93.6%; Activity (Pseudomonas aeruginosa [22]): 42.3%; Activity (Staphylococcus aureus [23]): 9.4%
COc1c(N2C[C@@H](C)C[C@H](N)C2)ccc2c(=O)c(C(=O)O)cn(C3CC3)c12 [NEMONOXACIN] | 73.1 | 67.9 | 79 | 4.4 | < 2 | 0.06 (≈ 0.162 µM) | 73.3 | 93.9 | 0.5 (≈ 1.35 µM) | 93.3 | 83.3 | 16.5 | 81.3 | 93.2 | 4 | 68.7 | 100 | 84.4 | 98.9 | 51.1 | Activity (Proteus mirabilis [24]): 100%; Activity [25]: 37.2%; Activity (Enterococcus faecalis [26]): 70.4%; RatioAUC/MIC [27]: > 393; MIC90 (Acinetobacter baumannii [28]): 1 µg/mL (≈ 2.69 µM); Activity (Enterococcus faecalis [29]): 98.8%; Activity (Staphylococcus aureus [30]): 97.1%; Activity [31]: 3.8%; Activity (Proteus mirabilis [32]): 97%; Activity (Streptococcus pneumoniae [33]): 99.1%; RatioAUC/MIC [34]: 98; Activity (Staphylococcus aureus [35]): 96%; Activity (Proteus mirabilis [18]): 93.9%; Activity (Enterobacter cloacae [19]): 95.8%; Activity (Staphylococcus aureus [20]): 100%; Activity (Staphylococcus aureus [21]): 99.2%; Activity (Pseudomonas aeruginosa [22]): 14.6%; Activity (Staphylococcus aureus [23]): 34.6%
